Experimental data published in PubChem BioAssay AID1665 (Sanford-Burnham Center for Chemical Genomics, 2009).
Screen size: about 190,000 compounds; about 590 (0.31%) were called active.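 Rule for the calls: active = nuclear translocation activity above 50% at 5 µM, with a well cell count of 50 or more; inconclusive = wells under 50 cells across six images, flagged as toxic; inactive = the rest.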 For the sample, actives were picked, then their nearest neighbours and some compounds at random.

assay: beta-catenin nuclear localization change in HeLa – imaging, HeLa cells, immunofluorescence, high-content, primary screen (AID 1665); settings: at 5 µM; cell count: HeLa beta-catenin nuclear translocation, measured here: cell count, cytotoxicity flag; nuclear translocation activity: stronger effect = higher value;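 for nuclear translocation activity: plate controls were DMSO negative control for no effect and GSK-3 inhibitor IX positive control for full effect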
Outline: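 Test system: HeLa cells, endogenous beta-catenin; Compound: single 5 µM dose plus 0.02–20 µM confirmation series; Times: compound exposure 24 h at 37°C; Signal: fluorescence imaging of beta-catenin antibody stain plus DAPI; Read-out: % activation, nuclear-to-cytoplasmic median beta-catenin signal ratio per cell.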

| SMILES | cell count [cells] | nuclear translocation activity |
| --- | --- | --- |
| Cc1ccc2[nH]c(=O)c(CC=C(Cl)Cl)c(C)c2c1 | 484 | -1.1% (inactive) |
| COc1ccc(CCN2C(=O)CC(N3CCC(C(N)=O)CC3)C2=O)cc1OC (stereo unspecified) | 1240 | 0.6% (inactive) |
| O=C(CSc1nnc(SCc2ccc(F)cc2)s1)Nc1ccc(C(=O)O)cc1 | 1300 | -1% (inactive) |
| C=CCSC(CC)(CC)C(N)=O | 1320 | 0.1% (inactive) |
| COc1cc(/C=N\Nc2nc(-c3cccs3)c(NC(C)=O)s2)ccc1O | 1300 | 0.1% (inactive) |
| CCOC(=O)c1cc(NC(=O)c2cccnc2)cc(C(=O)OCC)c1 | 1120 | 0.3% (inactive) |
| CCOc1cccc(-n2nnnc2-c2ccc(OC)cc2)c1 | 184 | 63.9% (active) |
| CSC1=NCCN1C(=O)Cc1cccc2ccccc12 | 1340 | 0.5% (inactive) |
| Cc1ccc(S(=O)(=O)N(C)CC(=O)OCC(=O)Nc2ccccc2)cc1 | 1320 | -1.1% (inactive) |
| O=C(NC1=NCCS1)c1ccc(Cl)s1 | 998 | 1.4% (inactive) |
| Cc1ccc(N2NC(=O)/C(=C/C=C/c3ccco3)C2=O)cc1C | 1100 | 1.3% (inactive) |
| Cc1cc(C(=O)NCCc2ccc(Cl)cc2)n(-c2ccccc2)n1 | 1320 | -0.3% (inactive) |
| O=[N+]([O-])c1cccc2ncccc12 | 1340 | -0.4% (inactive) |
| CCn1c(=O)c([N+](=O)[O-])c(NCc2ccc3c(c2)OCO3)c2ccccc21 | 1360 | -0.1% (inactive) |
| CC(/C=C/C1(O)C(C)CC(=O)CC1(C)C)OC1OC(CO)C(O)C(O)C1O (stereo unspecified) | 1080 | -3% (inactive) |
| COc1cc(NC(=O)c2ccc(CNc3c(N4CCCC4)c(=O)c3=O)cc2)cc(OC)c1OC | 1340 | -0.2% (inactive) |
| Cc1cc(F)ccc1NC(=O)C(C)n1c2ccccc2c2nc(=O)cc(C)n21 (stereo unspecified) | 1290 | -0.2% (inactive) |
| Cc1cc(=O)[nH]c(S)c1C#N | 1290 | -0.9% (inactive) |
| O=C(NCC1CCCO1)c1ccccc1-c1nc(-c2ccccc2Cl)no1 (stereo unspecified) | 1310 | 0% (inactive) |
| Oc1ccc(N=Cc2c(O)ccc3ccccc23)cc1 | 1240 | -1.5% (inactive) |
| CCOC(=O)c1c(NC(=O)NC(C)(C)C)sc2c1CCN(C)C2 | 1280 | 0.5% (inactive) |
| COc1ccc(CCNC(=O)C(=O)NCC2CCNCC2)cc1OC | 1380 | -1.5% (inactive) |
| COC(=O)c1c(C)oc(C)c1S(=O)(=O)Nc1ccc(C(C)C)cc1 | 1320 | -1.4% (inactive) |
| CCN(CC)c1ccc(/C=N/NC(=O)c2cnccn2)c(O)c1 | 1050 | 12.5% (inactive) |
| Cc1cc(N/N=C\c2ccc(Br)cc2)nc(-n2nc(C)cc2C)n1 | 1430 | -1.3% (inactive) |
| CCCC(=O)Nc1nc2ccc(NC(=O)c3cccnc3)cc2s1 | 895 | -0.7% (inactive) |
| C=CCNC(=S)N1CCc2[nH]c3ccccc3c2C1 | 1340 | 0.9% (inactive) |

| SMILES | cell count [cells] | nuclear translocation activity |
| --- | --- | --- |
| Nc1nnnn1/N=C/c1cc([N+](=O)[O-])ccc1O | 1250 | 2.2% (inactive) |
| CCOCCn1c(-c2ccccc2)nc2ccccc21 | 1340 | -0.7% (inactive) |
| O=[N+]([O-])/C=C1\CCCCCN1 | 1320 | 0% (inactive) |
| Cc1nn2c(NCCN(C)C)c3c(nc2c1-c1ccccc1)CCC3 | 1430 | 0.3% (inactive) |
| O=C(NC1CCCCC1)c1cc(C2CC2)on1 | 1290 | -0.2% (inactive) |
| CCOc1cc(/C=C(\C#N)c2nc(-c3cccs3)c(NC(C)=O)s2)ccc1O | 77 | 68.9% (active) |
| CC(C)Cc1ccc(C(C)C(=N)N)cc1 (stereo unspecified) | 1310 | 1.1% (inactive) |
| Cc1cc(Nc2ccc(Cl)cc2)nc(N2CCOCC2)n1 | 1280 | -0.7% (inactive) |
| CCC1=NN2C(=N)/C(=C/c3cc(C)n(-c4ccccc4)c3C)C(=O)N=C2S1 | 1350 | -0.8% (inactive) |
| Cc1ccc(N=C2NC(=O)/C(=C/C=C/c3ccco3)S2)cc1C | 321 | 58.6% (active) |
| COc1ccc(Nc2oc(-c3ccccc3Cl)nc2C#N)cc1 | 210 | 156% (active) |
| COc1cccc(C2Nc3cccc4cccc(c34)N2)c1 | 1290 | -0.1% (inactive) |
| CSc1ccc(/C=N\NC(=O)COc2ccc(Cl)cc2Br)cc1 | 812 | -1.4% (inactive) |
| CC[C@]1(O)CC2CN(CCc3c([nH]c4ccccc34)[C@@](C(=O)OC)(c3cc4c(cc3OC)N(C=O)[C@H]3[C@@](O)(C(=O)OC)[C@H](OC(C)=O)[C@]5(CC)C=CCN6CC[C@]43[C@@H]65)C2)C1 (stereo partly specified) | 617 | 62.5% (active) |
| COC(OC)c1ccnc(SCc2ccccc2Cl)n1 | 1270 | -2.6% (inactive) |
| CCOc1cccc(C(=O)Nc2cccnc2)c1 | 1110 | -2.1% (inactive) |
| COc1ccc(Cl)cc1C(=O)NNC(=O)c1nc2nc(C)cc(C)n2n1 | 1330 | 1.2% (inactive) |
| O=C(Nc1ccc(S(=O)(=O)Nc2nccs2)cc1)c1cccc(S(=O)(=O)N2CCOCC2)c1 | 1290 | 0.8% (inactive) |
| CCCCCCCCCCCCN1C(=O)CSC1c1cccnc1 (stereo unspecified) | 1170 | -0.9% (inactive) |
| O=C(NCc1ccco1)C1CCCN1S(=O)(=O)c1ccccc1C(F)(F)F (stereo unspecified) | 1300 | -0.6% (inactive) |
| COc1ccc2nc(Nc3nc4ccc(NC(C)=O)cc4s3)sc2c1 | 875 | 2.8% (inactive) |
| COC(=O)c1cc(N2CCNCC2)nc2ccccc12 | 1220 | 1.7% (inactive) |
| O=C(COc1ccccc1)N1CCN=C1SCc1cccc(F)c1 | 1330 | 0.4% (inactive) |
| CC(C)c1c(O)nc(SCCOc2ccc(Cl)cc2)[nH]c1=O | 1310 | 0.9% (inactive) |
| c1csc(-c2nnc(COc3ncnc4sccc34)o2)c1 | 1250 | 2.6% (inactive) |
| CCOC(=O)C1CCN(c2c(Nc3cc(C)cc(C)c3)c(=O)c2=O)CC1 | 1340 | 0.9% (inactive) |
